In one data set the test system is Leishmania mexicana. Kind of data set: Antileishmanial activity against Leishmania mexicana MNYC/BZ/62/M promastigotes after 120 hrs by [3H]thymidine uptake assay. It counts as functional, organism-based. An outline of the steps:
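Promastigotes were seeded at 1.5 x 10^6/ml in triplicate and exposed to 0.01 to 100 µg/ml compound for 72 or 120 h. [3H]thymidine was added for the last 16 h. Percent inhibition = 100 − (cpm treated/cpm untreated × 100). Amphotericin B (0.27–1.6 µM) was the positive control.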

Data set [1] deals with Trypanosoma cruzi. The data set can be described thus: Antitrypanosomal activity against Trypanosoma cruzi trypomastigotes after 24 hrs by counting remaining live parasites in a Neubauer chamber.
The subject of data set [2] is Trypanosoma cruzi. Kind of data set: Antitrypanosomal activity against Trypanosoma cruzi trypomastigotes infected in C3H/HeN mouse assessed survival rate at 1 mg/kg/day, ip treated from day 5 to 10 postinfection measured on 100th day postinfection. It counts as functional. Particulars: route intraperitoneal. An outline of the steps: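 Male inbred C3H/HeN mice, 6 to 8 weeks old, 27.2 ± 0.9 g, in groups of five, infected ip with 5 x 10^3 bloodstream trypomastigotes. Circulating parasites confirmed on day 5 by microhematocrit. Dosed ip daily, 1 mg/kg/day, on days 5 to 10 postinfection, in 0.1 M PBS pH 7.2; vehicle alone as negative control. Deaths recorded daily; three independent experiments.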

In data set [3] the test system is Trypanosoma cruzi. The data set can be described thus: Antitrypanosomal activity against Trypanosoma cruzi epimastigotes after 72 hrs by [3H]thymidine uptake assay. The format is functional, organism-based. An outline of the steps:
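Epimastigotes were seeded at 1.5 x 10^6/ml in triplicate with compound up to 100 µg/ml for 72 or 120 h, with [3H]thymidine pulsed for the final 16 h. Inhibition % = 100 − (cpm treated/cpm untreated × 100). Benznidazole (5 to 20 µM) was the positive control. Results are means ± SEM.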

Data set [4] in a line: Selectivity index, ratio of CC50 for mouse T cells to IC50 for Trypanosoma cruzi trypomastigotes. The format is functional, T-cell. An outline of the steps: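 SI = 50% cytotoxic concentration on murine T lymphocytes (24 h, trypan blue exclusion) divided by IC50 against bloodstream trypomastigotes (24 h, Neubauer count of live parasites).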
Data set [5] deals with Trypanosoma cruzi. Kind of data set: Antitrypanosomal activity against Trypanosoma cruzi trypomastigotes infected in C3H/HeN mouse assessed as reduction in parasitemia at 1 mg/kg/day, ip treated from day 5 to 10 postinfection measured during acute phase of infection relative to control. It counts as functional. Conditions: route intraperitoneal. An outline of the steps: (§1)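 Male C3H/HeN mice (6–8 weeks, groups of five) were infected ip with 5 x 10^3 bloodstream trypomastigotes, with parasitemia confirmed on day 5 by microhematocrit. Dosing was 1 mg/kg/day ip in 0.1 M PBS pH 7.2 on days 5–10; vehicle served as negative control. Tail blood (5 µl, lysed 1:5 in NH4Cl/Tris) was counted by Neubauer chamber every 2 days. Deaths were recorded daily. Three independent experiments were run.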

Data set [6] concerns Trypanosoma cruzi. Kind of data set: Antitrypanosomal activity against Trypanosoma cruzi trypomastigotes infected in C3H/HeN mouse assessed as decrease in parasitemia at 1 mg/kg/day, ip treated from day 5 to 10 postinfection measured on day 16. It counts as functional, organism-based. An outline of the steps: as §1
Data set [7] in a line: Cytotoxicity against BALB/c mouse T cell after 24 hrs by trypan blue exclusion method. The format is cell-based. Conditions: T cells. An outline of the steps:
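BALB/c mouse T lymphocytes at 2 x 10^6/ml were exposed to 0.1, 1, 10 and 50 µg/ml compound for 24 h. Viability was scored by trypan blue exclusion. Results are means ± SEM of three experiments done in duplicate.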

Molecules are shown by their SMILES. ≈ marks a conversion by molar mass, not a printed value. Calls of active or inactive are those of the source. No cut-off for these calls is given here.

`C=C1C(=O)O[C@@H]2[C@H]1CC[C@H](C)[C@]1(CCC(=O)O1)[C@@]2(C)O` [PSILOSTACHYIN A]: the IC50 is 0.12 µg/mL (≈ 0.428 µM) with Leishmania mexicana, 0.76 µg/mL (≈ 2.71 µM) in the data set on Trypanosoma cruzi [1] and 1.22 µg/mL (≈ 4.35 µM) in the data set on Trypanosoma cruzi [3]. Besides, the Activity with Trypanosoma cruzi [2] was 100%. The “Selectivity Index” value in data set [4] is recorded as 33.8. In addition, the “fold change (FC)” value in the data set on Trypanosoma cruzi [5] was 1.5. The inhibition result in the data set with Trypanosoma cruzi [6] was “Active”. The compound also registered a CC50 at 24 h in data set [7] of 25.7 µg/mL (≈ 91.7 µM).
For the compound `C=C1C(=O)O[C@@H]2C[C@H](C)[C@]3(O)CCC(=O)[C@@]3(C)C[C@H]12` [PERUVIN], the IC50 in the data set with Leishmania mexicana worked out at 0.39 µg/mL (≈ 1.48 µM); with Trypanosoma cruzi [1] it was 52.8 µg/mL (≈ 200 µM); in the data set with Trypanosoma cruzi [3] it was 1.65 µg/mL (≈ 6.24 µM). For the same compound, the “Selectivity Index” value in data set [4] is listed as 0.7. In data set [7], this compound displayed a cytotoxic concentration (CC50) at 24 h of 35 µg/mL (≈ 132 µM).

As a reminder, the IC50 is the point on the concentration scale where inhibition reaches its midpoint. Lower therefore signals higher potency. For orientation: CC50 means the concentration that lowers cell viability or growth by half. Low values mean harm at low concentration, high ones better tolerance by the cells.

The values are drawn from ChEMBL document CHEMBL1275436, “Trypanocidal and leishmanicidal activities of sesquiterpene lactones from Ambrosia tenuifolia Sprengel (Asteraceae)” (Antimicrob Agents Chemother, 2008).
